Measured values taken from ChEMBL document CHEMBL4190389, “Synthesis and activity of di- or trisubstituted N-(phenoxyalkyl)- or N-{2-[2-(phenoxy)ethoxy]ethyl}piperazine derivatives on the central nervous system” (Bioorg Med Chem Lett, 2018).
Activity calls are given as the source filed them. No cut-off for these calls is given here.

Tests used:
Mus musculus [1] = assay: Toxicity in Albino Swiss CD-1 mouse assessed as effect on locomotory activity at 5 to 10 mg/kg, ip administered for 30 mins prior to test measured for 1 min; type: organism-based; conditions: in vivo
Outline: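 Mice dosed i.p. 30 min before test; vehicle groups received 0.9% NaCl. Spontaneous locomotion scored as number of crossings during a 1-min session. Each dose compared with its own vehicle group by Student t-test; mean ± SEM, n = 8–10 mice per group.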

[2] = biological target: T1, 5-hydroxytryptamine receptor 1A (Homo sapiens) (UniProt P08908); assay: Agonist activity at human 5-HT1A receptor expressed in CHO-K1 cells co-expressing Galpha16 assessed as increase in calcium mobilization measured for 30 secs by aequorin-derived luminescence assay relative to serotonin; type: functional, cell-based
T1 sequence (whole entry): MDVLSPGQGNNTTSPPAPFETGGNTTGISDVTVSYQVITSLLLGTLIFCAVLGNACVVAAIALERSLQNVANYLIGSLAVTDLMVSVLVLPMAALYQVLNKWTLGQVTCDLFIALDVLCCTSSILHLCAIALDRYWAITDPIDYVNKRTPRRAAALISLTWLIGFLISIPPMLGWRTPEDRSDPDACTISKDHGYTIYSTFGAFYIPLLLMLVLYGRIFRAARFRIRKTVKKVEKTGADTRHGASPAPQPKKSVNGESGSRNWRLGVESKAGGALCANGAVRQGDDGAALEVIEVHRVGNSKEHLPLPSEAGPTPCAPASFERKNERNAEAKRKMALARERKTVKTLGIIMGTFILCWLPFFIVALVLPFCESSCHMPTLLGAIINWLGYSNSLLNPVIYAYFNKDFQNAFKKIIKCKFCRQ

Mus musculus [3] = assay: Antidepressant-like activity in Albino Swiss CD-1 mouse assessed as immobility time at 20 mg/kg, ip administered 30 mins prior to test measured for last 4 mins of 6 mins observation by forced swim test (reference value: 153.9 to 201.9 secs); type: functional
[4] = biological target: T2, 5-hydroxytryptamine receptor 2A (Homo sapiens, UniProt P28223); assay: Antagonist activity at human 5-HT2A receptor expressed in CHO-K1 cells co-expressing Galpha16 assessed as decrease in serotonin calcium mobilization preincubated for 30 mins followed by serotonin challenge measured for 30 secs by aequorin-derived luminescence assay; type: functional, cell-based
T2 sequence (P28223 whole entry): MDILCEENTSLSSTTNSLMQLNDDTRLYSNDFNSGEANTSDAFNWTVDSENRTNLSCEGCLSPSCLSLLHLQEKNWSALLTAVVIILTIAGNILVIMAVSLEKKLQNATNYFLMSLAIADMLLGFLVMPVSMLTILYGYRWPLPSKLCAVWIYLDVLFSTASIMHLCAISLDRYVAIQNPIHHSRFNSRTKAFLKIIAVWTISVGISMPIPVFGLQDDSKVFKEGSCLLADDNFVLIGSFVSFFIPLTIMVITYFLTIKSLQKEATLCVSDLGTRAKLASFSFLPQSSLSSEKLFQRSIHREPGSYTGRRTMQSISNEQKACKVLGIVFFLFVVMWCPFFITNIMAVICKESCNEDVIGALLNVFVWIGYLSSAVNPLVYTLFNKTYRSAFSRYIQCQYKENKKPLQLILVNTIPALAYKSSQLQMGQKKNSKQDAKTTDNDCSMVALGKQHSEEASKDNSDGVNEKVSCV

[5] = biological target: T3, 5-hydroxytryptamine receptor 1A (Homo sapiens, UniProt P08908); assay: Displacement of [3H]8-OH-DPAT from recombinant human 5-HT1A receptor expressed in HEK293 cell membranes after 60 mins by liquid scintillation counting method
T3 sequence (P08908 whole entry): T1 sequence (whole entry)

[6] = biological target: T4, 5-hydroxytryptamine receptor 7 (Homo sapiens, UniProt P34969); assay: Antagonist activity at human 5-HT7 receptor expressed in CHO-K1 cells assessed as decrease in serotonin-induced cAMP level after 1 hr by TR-FRET assay; type: functional, cell-based
T4 sequence (P34969 whole entry): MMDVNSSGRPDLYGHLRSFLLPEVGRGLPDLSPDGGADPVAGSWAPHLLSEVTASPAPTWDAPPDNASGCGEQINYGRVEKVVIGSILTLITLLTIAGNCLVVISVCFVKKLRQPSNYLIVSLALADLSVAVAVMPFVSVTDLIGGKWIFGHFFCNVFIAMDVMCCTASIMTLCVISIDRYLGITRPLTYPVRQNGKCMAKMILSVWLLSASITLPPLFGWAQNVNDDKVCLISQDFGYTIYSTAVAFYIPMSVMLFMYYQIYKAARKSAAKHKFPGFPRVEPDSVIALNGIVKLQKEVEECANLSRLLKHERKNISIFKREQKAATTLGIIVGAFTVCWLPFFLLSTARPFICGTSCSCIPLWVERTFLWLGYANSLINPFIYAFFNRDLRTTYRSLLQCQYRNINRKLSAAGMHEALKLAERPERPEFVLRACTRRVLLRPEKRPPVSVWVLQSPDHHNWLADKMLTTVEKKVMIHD

Mus musculus [7] = assay: Antidepressant-like activity in Albino Swiss CD-1 mouse assessed as immobility time at 10 mg/kg, ip administered 30 mins prior to test measured for last 4 mins of 6 mins observation by forced swim test (reference value: 153.9 to 201.9 secs); type: functional
D(2) dopamine receptor [8] = biological target: T5, D(2) dopamine receptor (Homo sapiens, UniProt P14416); assay: Displacement of [3H]methylspiperonee from recombinant human D2 receptor expressed in HEK293 cells cell membranes after 60 mins by liquid scintillation counting method
T5 sequence (P14416 whole entry): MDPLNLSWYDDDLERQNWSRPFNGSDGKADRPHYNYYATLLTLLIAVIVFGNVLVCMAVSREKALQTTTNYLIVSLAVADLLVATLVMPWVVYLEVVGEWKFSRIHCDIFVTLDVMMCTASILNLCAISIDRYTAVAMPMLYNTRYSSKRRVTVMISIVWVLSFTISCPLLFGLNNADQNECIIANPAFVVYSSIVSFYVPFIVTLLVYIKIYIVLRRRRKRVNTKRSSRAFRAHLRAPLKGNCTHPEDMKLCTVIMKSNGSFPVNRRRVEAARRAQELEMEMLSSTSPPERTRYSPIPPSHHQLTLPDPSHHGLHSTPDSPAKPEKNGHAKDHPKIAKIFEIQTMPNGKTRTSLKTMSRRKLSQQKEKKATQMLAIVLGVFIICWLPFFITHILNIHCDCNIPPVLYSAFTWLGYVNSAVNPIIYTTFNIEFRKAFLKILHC

[9] = biological target: T4, 5-hydroxytryptamine receptor 7; assay: biochemical; type: cell-based, CHO
[10] = biological target: T4, 5-hydroxytryptamine receptor 7; assay: Antagonist activity at human 5-HT7 receptor expressed in CHO-K1 cells assessed as decrease in serotonin-induced cAMP level after 1 hr by TR-FRET assay relative to control; type: functional, cell-based
[11] = biological target: T6, Alpha-1A adrenergic receptor (Homo sapiens, UniProt P35348); assay: Displacement of [3H]prazosin from recombinant human alpha1 adrenoceptor expressed in CHO cell membranes after 30 mins by liquid scintillation counting method
T6 sequence (P35348 whole entry): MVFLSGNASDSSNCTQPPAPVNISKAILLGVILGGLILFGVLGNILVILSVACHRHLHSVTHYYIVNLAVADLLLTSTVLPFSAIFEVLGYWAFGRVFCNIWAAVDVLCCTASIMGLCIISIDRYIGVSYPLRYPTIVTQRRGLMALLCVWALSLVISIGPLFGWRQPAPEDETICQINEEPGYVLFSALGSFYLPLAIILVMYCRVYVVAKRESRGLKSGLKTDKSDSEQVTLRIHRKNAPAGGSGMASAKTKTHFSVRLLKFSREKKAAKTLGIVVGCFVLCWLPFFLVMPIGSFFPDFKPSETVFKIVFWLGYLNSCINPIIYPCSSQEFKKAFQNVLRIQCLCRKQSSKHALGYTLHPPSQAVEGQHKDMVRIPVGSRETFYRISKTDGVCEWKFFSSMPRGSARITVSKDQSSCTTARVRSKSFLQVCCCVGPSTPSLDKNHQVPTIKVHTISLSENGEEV

D(2) dopamine receptor [12] = biological target: T5, D(2) dopamine receptor; assay: Agonist activity at human D2 receptor expressed in CHO-K1 cells co-expressing Galphaqi5 assessed as increase apomorphine-induced calcium mobilization measured for 30 secs by aequorin-derived luminescence assay relative to apomorphine; type: functional, cell-based
[13] = biological target: T2, 5-hydroxytryptamine receptor 2A; assay: biochemical; type: cell-based, HEK293
[14] = biological target: 5-hydroxytryptamine receptor 6 (Homo sapiens, UniProt P50406); assay: Displacement of [3H]LSD from recombinant human 5-HT6 receptor expressed in CHO cells cell membranes after 60 mins by liquid scintillation counting method
Chain of 5-hydroxytryptamine receptor 6 (P50406 whole entry): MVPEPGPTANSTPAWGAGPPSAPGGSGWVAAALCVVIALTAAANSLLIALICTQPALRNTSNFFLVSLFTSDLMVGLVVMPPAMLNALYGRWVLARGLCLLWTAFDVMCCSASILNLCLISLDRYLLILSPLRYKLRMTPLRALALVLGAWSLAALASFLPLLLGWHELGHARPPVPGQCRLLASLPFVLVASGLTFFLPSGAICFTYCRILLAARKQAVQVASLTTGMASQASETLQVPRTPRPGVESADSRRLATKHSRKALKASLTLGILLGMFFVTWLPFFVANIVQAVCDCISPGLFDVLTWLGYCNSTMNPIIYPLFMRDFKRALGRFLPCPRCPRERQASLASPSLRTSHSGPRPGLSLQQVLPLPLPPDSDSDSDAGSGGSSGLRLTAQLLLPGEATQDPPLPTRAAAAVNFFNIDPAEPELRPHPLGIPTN

[15] = biological target: T3, 5-hydroxytryptamine receptor 1A; assay: (§1) Antagonist activity at human 5-HT1A receptor expressed in CHO-K1 cells co-expressing Galpha16 assessed as decrease in serotonin calcium mobilization preincubated for 25 mins followed by serotonin challenge measured for 30 secs by aequorin-derived luminescence assay; type: functional, cell-based
[16] = biological target: T1, 5-hydroxytryptamine receptor 1A (Homo sapiens); assay: as §1; type: functional, cell-based
[17] = biological target: T1, 5-hydroxytryptamine receptor 1A (Homo sapiens); assay: Antagonist activity at human 5-HT1A receptor expressed in CHO-K1 cells co-expressing Galpha16 assessed as decrease in serotonin-induced calcium mobilization preincubated for 25 mins followed by serotonin challenge measured for 30 secs by aequorin-derived luminescence assay relative to control; type: functional, cell-based
[18] = biological target: T4, 5-hydroxytryptamine receptor 7; assay: Agonist activity at human 5-HT7 receptor expressed in CHO-K1 cells assessed as increase in serotonin-induced cAMP level after 1 hr by TR-FRET assay relative to serotonin; type: functional, cell-based
D(2) dopamine receptor [19] = biological target: T5, D(2) dopamine receptor; assay: Agonist activity at human D2 receptor expressed in CHO-K1 cells co-expressing Galphaqi5 assessed as increase in calcium mobilization measured for 30 secs by aequorin-derived luminescence assay; type: functional, cell-based
Mus musculus [20] = assay: Anxiolytic-like activity in Albino Swiss CD-1 mouse assessed as increase in number of punished crossings at 5 to 10 mg/kg, ip administered for 30 mins prior to test measured for 1 min by four-plate test; type: functional, organism-based
Outline: (§2)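 Four-plate test in mice, i.p., 30 min before test; vehicle 0.9% NaCl; doses 1.25–10 mg/kg; number of punished crossings counted; mean ± SEM, n = 8–10 mice per group; ANOVA F statistics.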

Mus musculus [21] = assay: Antidepressant-like activity in Albino Swiss CD-1 mouse assessed as immobility time at 5 mg/kg, ip administered 30 mins prior to test measured for last 4 mins of 6 mins observation by forced swim test (reference value: 153.9 to 201.9 secs); type: functional
Mus musculus [22] = assay: Anxiolytic-like activity in Albino Swiss CD-1 mouse assessed as increase in number of punished crossings at 10 mg/kg, ip administered for 30 mins prior to test measured for 1 min by four-plate test; type: functional, organism-based; outline: as §2
Mus musculus [23] = assay: Antinociceptive activity in STZ-induced Albino Swiss CD-1 mouse model of thermal-induced nociception assessed as increase in latency to respond with hind paw lick or jumping at 30 mg/kg, ip measured after 60 mins by hot plate test; type: functional, organism-based
Mus musculus [24] = assay: Anticonvulsant activity in Albino Swiss CD-1 mouse assessed as protection against 50 Hz current-induced seizure at 100 mg/kg, ip; type: functional, organism-based
Mus musculus [25] = assay: Antiallodynic activity in oxaliplatin-induced Albino Swiss CD-1 mouse allodynia model assessed as effect on hind paw licking at 30 mg/kg, ip measured after 60 mins by cold plate test; type: functional, organism-based
Mus musculus [26] = assay: Antiallodynic activity in oxaliplatin-induced Albino Swiss CD-1 mouse allodynia model assessed as effect on jumping at 30 mg/kg, ip measured after 60 mins by cold plate test; type: functional, organism-based
Mus musculus [27] = assay: Antiallodynic activity in oxaliplatin-induced Albino Swiss CD-1 mouse allodynia model assessed as effect on shaking at 30 mg/kg, ip measured after 60 mins by cold plate test; type: functional, organism-based
Mus musculus [28] = assay: Antiallodynic activity in oxaliplatin-induced Albino Swiss CD-1 mouse allodynia model assessed as effect on decrease in abnormal movement at 30 mg/kg, ip measured after 60 mins by cold plate test; type: functional, organism-based
[29] = Neurotoxicity in ip dosed Albino Swiss CD-1 mouse assessed as minimum dose required to induce motor impairment treated 30 mins prior to test by rotarod test; type: toxicity, organism-based; conditions: in vivo
Mus musculus [30] = assay: Antiallodynic activity in STZ-induced Albino Swiss CD-1 mouse allodynia model assessed as increase in paw withdrawal latency time at 30 mg/kg, ip measured after 60 mins by Von Frey test; type: functional, organism-based
[31] = Protection index, ratio of TD50 for motor impairment in ip dosed Swiss albino CD-1 mouse to ED50 for protection against 50 Hz current-induced seizures in ip dosed Swiss albino CD-1 mouse; type: toxicity, organism-based, Swiss CD-1; conditions: in vivo, read-out: Ratio TD50/ED50
Mus musculus [32] = assay: Toxicity in Albino Swiss CD-1 mouse assessed as death at 15 to 100 mg/kg, ip; type: organism-based; conditions: in vivo
Outline: (§3)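 Deaths counted in mice during maximal electroshock (MES) seizure testing after i.p. dosing, 6 mice per dose (3 or 1 at some top doses); recorded as number dead/number tested alongside protection and rotarod motor impairment (10 rpm); untreated control group included.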

Mus musculus [33] = assay: Neurotoxicity in Albino Swiss CD-1 mouse assessed as motor impairment at 15 mg/kg, ip treated 30 mins prior to test by rotarod test; type: toxicity, organism-based; conditions: in vivo, 0.5 h
Mus musculus [34] = assay: Anticonvulsant activity in ip dosed Albino Swiss CD-1 mouse assessed as dose required to protect against 50 Hz current-induced seizure; type: functional; conditions: Swiss CD-1, ip
Mus musculus [35] = assay: Toxicity in Albino Swiss CD-1 mouse assessed as death at 20 to 40 mg/kg, ip; type: organism-based; conditions: in vivo; outline: as §3
Mus musculus [36] = assay: Toxicity in Albino Swiss CD-1 mouse assessed as effect on locomotory activity at 1.25 to 5 mg/kg, ip administered for 30 mins prior to test measured for 1 min; type: organism-based; conditions: in vivo
Mus musculus [37] = assay: Anxiolytic-like activity in Albino Swiss CD-1 mouse assessed as increase in number of punished crossings at 2.5 mg/kg, ip administered for 30 mins prior to test measured for 1 min by four-plate test; type: functional, organism-based; outline: as §2
Mus musculus [38] = assay: Anxiolytic-like activity in Albino Swiss CD-1 mouse assessed as increase in number of punished crossings at 5 mg/kg, ip administered for 30 mins prior to test measured for 1 min by four-plate test; type: functional, organism-based; outline: as §2
D(2) dopamine receptor [39] = biological target: T5, D(2) dopamine receptor; assay: Antagonist activity at human D2 receptor expressed in CHO-K1 cells co-expressing Galphaqi5 assessed as decrease in apomorphine-induced calcium mobilization preincubated for 30 mins followed by apomorphine challenge measured for 30 secs by aequorin-derived luminescence assay; type: functional, cell-based

Structure (SMILES)	Activity (Mus musculus [1])	Emax [2]	Time (Mus musculus [3])	IC50 [4]	Ki [5]	IC50 [6]	Kb [6]	Time (Mus musculus [7])	Ki (D(2) dopamine receptor [8])	Ki [9]	Emax [10]	Ki [11]	Emax (D(2) dopamine receptor [12])	Ki [13]	Ki [14]	IC50 [15]	Kb [16]	Emax [17]	Emax [18]	Time (Mus musculus [21])	other results
Cc1cc(OCCCN2CCN(c3ccccc3)CC2)ccc1Cl.Cl.Cl	Non-Toxic	11%	172.1 s	85800 nM	20 nM	5790 nM	2460 nM	188.9 s	299 nM	90 nM	15%	93 nM	48%	76 nM	> 5000 nM	291 nM	71.5 nM	6%	11%	189.1 s	EC50 (D(2) dopamine receptor [19]): 757 nM; Activity (Mus musculus [20]): inactive
COc1ccc(N2CCN(CCCOc3c(C)cc(C)cc3C)CC2)cc1.Cl.Cl	Non-Toxic	1%	183.9 s		146 nM			202 s	4960 nM	3030 nM		2120 nM		772 nM	> 5000 nM	595 nM	146 nM	8%		179.9 s	Activity (Mus musculus [22]): Active; Activity (Mus musculus [23]): inactive; Activity (Mus musculus [24]): Active; Activity (Mus musculus [25]): inactive; Activity (Mus musculus [26]): inactive; Activity (Mus musculus [27]): inactive; Activity (Mus musculus [28]): inactive; TD50 at 0.5 h [29]: 67.9 mg/kg; Activity (Mus musculus [30]): Active; selectivity ratio [31]: 2.89; Activity (Mus musculus [32]): Non-Toxic; Activity (Mus musculus [33]): Non-Toxic; ED50 (Mus musculus [34]): 23.5 mg/kg
COc1ccccc1N1CCN(CCOCCOc2c(C)cc(C)cc2C)CC1.Cl.Cl		3%	150.6 s	18200 nM	5 nM	1840 nM	783 nM	131.3 s	189 nM	70 nM	3%	15 nM	1%	245 nM	2430 nM	56.8 nM	13.9 nM	20%	11%	138.5 s	Activity (Mus musculus [35]): Non-Toxic; Activity (Mus musculus [36]): Non-Toxic; Activity (Mus musculus [37]): Active; TD50 at 0.5 h [29]: 31.5 mg/kg; selectivity ratio [31]: 1.19; Activity (Mus musculus [38]): Active; ED50 (Mus musculus [34]): 26.3 mg/kg; IC50 (D(2) dopamine receptor [39]): 82 nM; Kb (D(2) dopamine receptor [39]): 24.4 nM
